Measured values pooled from the literature.
Lines come from different studies, so protocols differ.
HDAC5: Histone deacetylase 5 (HDAC5, Homo sapiens, UniProt Q9UQL6)
A disintegrin and metalloproteinase with thrombospondin motifs 7: A disintegrin and metalloproteinase with thrombospondin motifs 7 (Homo sapiens, UniProt Q9UKP4)
F11: Coagulation factor XI (F11, Homo sapiens, UniProt P03951)
PDE1C: Dual specificity calcium/calmodulin-dependent 3',5'-cyclic nucleotide phosphodiesterase 1C (PDE1C, Homo sapiens, UniProt Q14123)

| SMILES | target | read-out | mode | method | pH | IC50 |
| --- | --- | --- | --- | --- | --- | --- |
| O=C(NO)c1cncc(OS(=O)(=O)Oc2ccc3ccccc3c2)c1 | HDAC5 | enzyme activity | inhibitor | fluorescence | – | 8200 nM |
| CCCC(=O)NCCCN1CCc2c([nH]c3ccc(Cl)cc23)C1 | Sodium-dependent dopamine transporter (SLC6A3, Homo sapiens, UniProt Q01959, F155Y) | transporter uptake | inhibitor | – | – | 18200 nM |
| Cn1nccc1[C@]1(CNC(=O)c2ccc(C(F)(F)F)c(F)c2-c2ccc(C(F)(F)F)cc2)NC(=O)NC1=O | A disintegrin and metalloproteinase with thrombospondin motifs 7 | enzyme activity | inhibitor | FRET | – | 9.5 nM |
| O=c1oc(-c2ccco2)nc2ccccc12 | F11 | enzyme activity | inhibitor | absorbance | pH 7.4 | > 50000 nM |
| O=C(/C=C/c1ccc(O)c2oc(-c3ccc(O)c(O)c3)cc12)O[C@H](Cc1ccc(O)c(O)c1)C(=O)O | YTH domain-containing family protein 2 (YTHDF2, Homo sapiens, UniProt Q9Y5A9) | ligand displacement | – | FP | – | 6000 nM |
| Cn1nccc1[C@]1(CNC(=O)c2ccccc2-c2ccc(C(F)(F)F)cc2)NC(=O)NC1=O | A disintegrin and metalloproteinase with thrombospondin motifs 7 | enzyme activity | inhibitor | FRET | – | 12 nM |
| Cc1cc2c(c(=O)[nH]1)C(=O)O/C2=C\c1cc(F)ccc1OCCN1CCOCC1 | PDE1C | enzyme activity | inhibitor | radiometric | – | 31 nM |
| O=C1NC(=O)[C@](CNC(=O)c2cnn(-c3ccc(F)cc3)n2)(C2CC2)N1 | A disintegrin and metalloproteinase with thrombospondin motifs 7 | enzyme activity | inhibitor | FRET | – | 25.6 nM |
| Cc1cc2c(c(=O)[nH]1)C(=O)O/C2=C\c1ccc(F)cc1OC(C)C | PDE1C | enzyme activity | inhibitor | radiometric | – | 709 nM |
| O=C(NO)c1cncc(OS(=O)(=O)Oc2ccc(-n3ccnc3)cc2)c1 | HDAC5 | enzyme activity | inhibitor | fluorescence | – | 3560 nM |
| CCOc1ccccc1/C=C1\OC(=O)c2c1cc(C)[nH]c2=O | PDE1C | enzyme activity | inhibitor | radiometric | – | 147 nM |
| Cn1nccc1[C@]1(CNC(=O)c2ccc(Cl)c(F)c2-c2ccc(C(F)(F)F)cc2)NC(=O)NC1=O | A disintegrin and metalloproteinase with thrombospondin motifs 7 | enzyme activity | inhibitor | FRET | – | 3.2 nM |
| COc1ccc(C[C@H]2COC(=O)[C@@H]2Cc2ccc(OCC(=O)Nc3ccc(C(=O)Nc4ccccc4N)cc3)c(OC)c2)cc1OC | HDAC5 | enzyme activity | inhibitor | – | – | > 10000 nM |
| Cc1cc2c(c(=O)[nH]1)C(=O)O/C2=C\c1ccccc1OCC1CC1 | PDE1C | enzyme activity | inhibitor | radiometric | – | 190 nM |
| O=c1oc(-c2cccnc2)nc2ccccc12 | F11 | enzyme activity | inhibitor | absorbance | pH 7.4 | > 50000 nM |
